From publication PMC2916634 (Biochemistry, 2010)
Ends that are not written are not given here. Me3 = Me3: trimethyl-lysine (trimethylated lysine)

B1: CYP33 RRM domain (T3-K83), wild type (domain or fragment, human, UniProt Q9UNP9 3-83, looked up)
chain: TTKRVLYVGGLAEEVDDKVLHAAFIPFGDITDIQIPLDYETEKHRGFAFVEFELAEDAAAAIDNMNESELFGRTIRVNLAK
B8: MLL PHD3 (third PHD finger of MLL), wild type (domain or fragment, human, UniProt Q03164 1564-1628, looked up)
chain: AKGNFCPLCDKCYDDDDYESKMMQCGKCDRWVHSKCENLSDEMYEILSNLPESVAYTCVNCTERH

What was measured:
HOXC8 = assay: Q-RT-PCR of HOXC8 expression in HEK293T cells; assay type: cell-based; conditions: 48 h after transfection, normalized to β2M, vs empty vector
Outline: (§1)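 HEK293T cells transfected with Lipofectamine 2000 using pCEP4 empty vector, FLAG-tagged wild-type CYP33 or PPIase-dead CYP33 (R191A/F196A). At 48 h, RNA extracted with Trizol and reverse-transcribed. qPCR run in triplicate. cDNA levels normalized to β2M by the comparative Ct method.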

HOXA9 = assay: Q-RT-PCR of HOXA9 expression in HEK293T cells; assay type: cell-based; conditions: 48 h after transfection, normalized to β2M, vs empty vector
Outline: as §1

CDKN1B = assay: Q-RT-PCR of CDKN1B expression in HEK293T cells; assay type: cell-based; conditions: 48 h after transfection, normalized to β2M, vs empty vector
Outline: as §1

C-MYC = assay: Q-RT-PCR of C-MYC expression in HEK293T cells; assay type: cell-based; conditions: 48 h after transfection, normalized to β2M, vs empty vector
Outline: as §1

CDKN1B promoter = assay: Chromatin immunoprecipitation at CDKN1B promoter in HEK293T cells; assay type: cell-based; conditions: ChIP, 48 h after transfection, CYP33 overexpression vs empty vector
Outline: (§2)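 HEK293T cells transfected with empty vector or pCEP4-CYP33 by lipofectamine, then formalin-fixed at 48 h. Chromatin immunoprecipitated with anti-histone H3, anti-H3K4me3, anti-acetyl-H3 (K9/K14) or IgG control antibodies. Recovered DNA quantified by qPCR at MLL target gene promoters. Fold occupancy normalized to input DNA.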

HOXC8 promoter = assay: Chromatin immunoprecipitation at HOXC8 promoter in HEK293T cells; assay type: cell-based; conditions: ChIP, 48 h after transfection, CYP33 overexpression vs empty vector
Outline: as §2

[1] = biological target: PHD3−CYP33 RRM complex (PHD3 saturated with CYP33 RRM) (human, UniProt Q03164 1564-1628; Q9UNP9 3-83); assay: ITC
[2] = biological target: B8; assay: ITC
MLL PHD3 V1617A mutant = MLL PHD3 V1617A mutant (human, UniProt Q03164 1564-1628, V1617A); assay: ITC
[3] = biological target: PHD3 (MLL PHD3, wild-type) (Homo sapiens, UniProt Q03164); assay: ITC binding of H3K4me3 peptide or CYP33 RRM; conditions: CYP33 RRM Ala mutant to wild-type PHD3
W1594A PHD3 = W1594A PHD3 (Homo sapiens, UniProt Q03164, W1594A); assay: ITC binding to PHD3 W1594A mutant
PHD3 = conditions: yeast two-hybrid assay, co-immunoprecipitation, and GST pull-down; cited from earlier work
[4] = 15N−1H HSQC structural integrity of mutants; assay type: physicochemical; conditions: 15N−1H HSQC of mutant vs wild type, 30 °C, pH 6.9
[5] = biological target: B1; assay: ITC

CYP33 mutant (R191A/F196A)
HOXC8 expression (HOXC8): no longer downregulated | HOXA9 expression (HOXA9): no longer downregulated | CDKN1B expression (CDKN1B): no longer downregulated | C-MYC expression (C-MYC): no longer downregulated

CYP33: Human nuclear Cyclophilin33, full-length; FLAG-tagged wild-type expressed from pCEP4 plasmid in HEK293T cells
HOXC8 expression (HOXC8): markedly downregulated | HOXA9 expression (HOXA9): markedly downregulated | CDKN1B expression (CDKN1B): markedly downregulated | C-MYC expression (C-MYC): markedly downregulated | H3K4me3 mark (CDKN1B promoter): reduced | H3 acetylation level (K9 and K14) (CDKN1B promoter): reduced | histone H3 density (CDKN1B promoter): increase | H3K4me3 mark (HOXC8 promoter): reduced | histone H3 density (HOXC8 promoter): increase

ARTK(Me3)QTARKSTGGKAY (not fully specified) [Histone H3 peptide (residues 1-15) trimethylated at K4]
fold increase in Kd against PHD3 alone [1]: ~5.7 fold | stoichiometry N [2]: 1

B1
fold decrease in affinity against wild-type PHD3 (MLL PHD3 V1617A mutant): ~6.2 fold

B2: R47A (protein)
chain: TTKRVLYVGGLAEEVDDKVLHAAFIPFGDITDIQIPLDYETEKHAGFAFVEFELAEDAAAAIDNMNESELFGRTIRVNLAK
modifications: left off: GST, end not stated, cleaved
interaction with PHD3 [3]: did not abrogate the interaction

B3: CYP33 RRM: RRM domain of CYP33 spanning residues T3−K83 (protein)
chain: TTKRVLYVGGLAEEVDDKVLHAAFIPFGDITDIQIPLDYETEKHRGFAFVEFELAEDAAAAIDNMNESELFGRTIRVNLAK
modifications: left off: GST, end not stated, cleaved
Kd (W1594A PHD3; 25 °C, pH 7.2, CYP33 RRM to W1594A PHD3): 19.6 µM | fold weaker Kd vs wild-type PHD3 (W1594A PHD3; CYP33 RRM to W1594A PHD3): ~1.3 fold | interaction with PHD3 (PHD3): interacts

B4: F49A (protein)
chain: TTKRVLYVGGLAEEVDDKVLHAAFIPFGDITDIQIPLDYETEKHRGAAFVEFELAEDAAAAIDNMNESELFGRTIRVNLAK
modifications: left off: GST, end not stated, cleaved
effect of mutation on structure [4]: without disrupting the structure

B5: L39A (protein)
chain: TTKRVLYVGGLAEEVDDKVLHAAFIPFGDITDIQIPADYETEKHRGFAFVEFELAEDAAAAIDNMNESELFGRTIRVNLAK
modifications: left off: GST, end not stated, cleaved
effect of mutation on structure [4]: without disrupting the structure

B6: K45A (protein)
chain: TTKRVLYVGGLAEEVDDKVLHAAFIPFGDITDIQIPLDYETEAHRGFAFVEFELAEDAAAAIDNMNESELFGRTIRVNLAK
modifications: left off: GST, end not stated, cleaved
interaction with PHD3 [3]: did not abrogate the interaction

B7: CYP33 RRM L39A mutant (domain or fragment, human, UniProt Q9UNP9 3-83, looked up)
chain: TTKRVLYVGGLAEEVDDKVLHAAFIPFGDITDIQIPADYETEKHRGFAFVEFELAEDAAAAIDNMNESELFGRTIRVNLAK
fold decrease in affinity against wild-type CYP33 RRM [2]: ~4.3 fold

B8
Kd [5]: 14.7 µM

B9: CYP33 RRM F49A mutant (domain or fragment, human, UniProt Q9UNP9 3-83, looked up)
chain: TTKRVLYVGGLAEEVDDKVLHAAFIPFGDITDIQIPLDYETEKHRGAAFVEFELAEDAAAAIDNMNESELFGRTIRVNLAK
fold decrease in affinity against wild-type CYP33 RRM [2]: ~14 fold

B10: MLL PHD3 W1594A mutant (domain or fragment, human, UniProt Q03164 1564-1628, looked up)
chain: AKGNFCPLCDKCYDDDDYESKMMQCGKCDRAVHSKCENLSDEMYEILSNLPESVAYTCVNCTERH
Kd [5]: 19.6 µM

B11: MLL PHD3 Y1619A mutant (domain or fragment, human, UniProt Q03164 1564-1628, looked up)
chain: AKGNFCPLCDKCYDDDDYESKMMQCGKCDRWVHSKCENLSDEMYEILSNLPESVAATCVNCTERH
binding result [5]: binds

B12: V1617A: MLL PHD3 with V1617 mutated to alanine (protein)
chain: AKGNFCPLCDKCYDDDDYESKMMQCGKCDRWVHSKCENLSDEMYEILSNLPESAAYTCVNCTERH
modifications: left off: GST, end not stated, cleaved
effect of mutation on structure [4]: does not affect the structural stability of PHD3

B13: Y1619A: MLL PHD3 with Y1619 mutated to alanine (protein)
chain: AKGNFCPLCDKCYDDDDYESKMMQCGKCDRWVHSKCENLSDEMYEILSNLPESVAATCVNCTERH
modifications: left off: GST, end not stated, cleaved
effect of mutation on structure [4]: disruption of the overall fold
